Test results: ChEMBL document CHEMBL1140119, “Heteroarylnitrones as drugs for neurodegenerative diseases: synthesis, neuroprotective properties, and free radical scavenger properties” (J Med Chem, 2008)
Active and inactive are the calls of the source. No cut-off for these calls is given here.

Experiments:
Homo sapiens = organism: Homo sapiens; assay: Neuroprotective activity against oxidative stress-induced cell death in human neuroblastoma cells; format: functional, cell-based
[1] = Antioxidant activity assessed as peroxyl free radical scavenging activity by ORAC-fluorescence assay relative to alpha-phenyl-N-tert-butylnitrone; format: functional
Summary of the method: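 Peroxyl scavenging by fluorescein ORAC at 60 °C in 75 mM phosphate buffer pH 7.4. Compounds at 10-1000 µM final with fluorescein 70 nM final; 30 s preincubation, then AAPH 12 mM final. Fluorescence (ex 490/em 515) read every minute for 12 min. Net AUC versus blank regressed on concentration and expressed as µmol PBN equivalents per µmol sample. Duplicates, at least three independent assays.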

J774 [2] = assay: Cytotoxicity against mouse J774 cells after 48 hrs by MTT assay; format: cell-based; settings: J774, 48 h
Summary of the method: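 J774 murine macrophages seeded at 1 × 10^5 cells/well and left 48 h at 37 °C in 5% CO2 to attach. Exposed to compounds at 50-500 µM for 48 h. MTT 0.2 mg/mL final for 3 h, formazan dissolved in DMSO, absorbance at 560 nm. IC50 is the concentration reducing control absorbance by 50%, averaged over two experiments.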

J774 [3] = assay: Cytotoxicity against mouse J774 cells at 10 uM after 48 hrs by MTT assay; format: cell-based; settings: j774, 48 h
SH-SY5Y [4] = assay: Neuroprotective activity against human SH-SY5Y cells assessed as inhibition of H2O2-induced cellular damage at 10 uM after 24 hrs relative to control; format: functional; parameters: scale not given: the % may be the effect or the level left
Summary of the method: (§1)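 SH-SY5Y cells (passages 3-16, MEM with 10% FBS, 37 °C, 5% CO2) seeded at 10^4 cells/well. Pretreated with compound at 10 µM for 1 h, then 100 µM H2O2 for 24 h; NAC 5 mM as positive control. Viability from LDH released into the medium. Difference relative to H2O2-only cells, normalized; neuroprotection computed from basal values. Triplicate, mean ± SD.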

[5] = test system: Radical scavenging activity; assay: Antioxidant activity assessed as reduction of DPPH radical scavenging activity at 0.1 mM; format: functional; parameters: scale not given: the % may be the effect or the level left
Summary of the method: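 DPPH reduction in ethanol. Test compound and DPPH both 0.1 mM final, preincubated 5 min at 37 °C, absorbance read at 520 nm. Reduction percentage = 100[(A0 − Ac)/A0], with A0 the untreated DPPH absorbance.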

SH-SY5Y [6] = assay: Neuroprotective activity against human SH-SY5Y cells assessed as inhibition of H2O2-induced cellular damage at 10 uM dosed 1 hr prior to H2O2 challenge after 24 hrs relative to control; format: functional; parameters: scale not given: the % may be the effect or the level left; summary of the method: as §1
[7] = Permeability across porcine brain lipid coated polyvinylidene fluoride membrane by PAMPA; format: ADME; settings: pig, read-out: permeability
Summary of the method: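 PAMPA-BBB assay. Filter of the donor plate (PVDF, 0.45 µm) coated with porcine brain lipid in dodecane (20 mg/mL). Compounds at 1 mg/mL in PBS/ethanol (9:1), filtered, placed in donor wells; acceptor wells held PBS/ethanol (9:1). Sandwich left 120 min at 25 °C, acceptor concentration measured by UV. Four wells per sample, at least three runs, mean ± SD.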

SH-SY5Y [8] = assay: Neuroprotective activity against human SH-SY5Y cells assessed as inhibition of H2O2-induced cellular damage at 1 uM dosed 1 hr prior to H2O2 challenge after 24 hrs relative to control; format: functional; parameters: scale not given: the % may be the effect or the level left
Summary of the method: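 SH-SY5Y neuroblastoma cells given compound at 1 µM 1 h before a 100 µM H2O2 challenge and then incubated 24 h. Viability measured as LDH activity and compared with H2O2-only cells; NAC 5 mM used as positive control. Three independent experiments, mean ± SD.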

[9] = test system: Radical scavenging activity; assay: Antioxidant activity assessed as reduction of DPPH radical scavenging activity at 10 mM; format: functional; parameters: scale not given: the % may be the effect or the level left

| SMILES | Activity (Homo sapiens) | PBN equivalents [1] | IC50 (J774 [2]) [µM] | Activity (J774 [3]) | Activity (SH-SY5Y [4]) [%] | Activity [5] [%] | Activity (SH-SY5Y [6]) [%] | Papp [7] [×10⁻⁶ cm/s] | Activity (SH-SY5Y [8]) [%] | Activity [9] [%] |
| --- | --- | --- | --- | --- | --- | --- | --- | --- | --- | --- |
| CC(C)(C)/[N+]([O-])=C/c1c(-c2ccccc2)no[n+]1[O-] | inactive | 6 | 100 | Non-toxic | 0 | 0 |  |  |  |  |
| [O-]/[N+](=C\c1nc(-c2ccccc2)ns1)C1CCCCC1 |  | 4.6 | 100 | Non-toxic | 23.6 | 11 | 43 |  |  |  |
| Cc1nnsc1/C=[N+](\[O-])C(C)(C)C | inactive |  | > 400 | Non-toxic | 0 | 0 |  |  |  |  |
| CC(C)(C)/[N+]([O-])=C/c1nc(-c2ccccc2)ns1 |  | 5.5 | > 400 | Non-toxic | 20.7 | 0 | 38 |  |  |  |
| Cc1c(/C=[N+](\[O-])C(C)(C)C)no[n+]1[O-] |  | 2.5 | > 400 | Non-toxic | 23 | 8 | 42 |  |  |  |
| CCOC(=O)c1snnc1/C=[N+](\[O-])C(C)(C)C | inactive |  | > 400 | Non-toxic | 0 | 0 |  |  |  |  |
| [O-]/[N+](=C\c1nc(-c2ccccc2)ns1)Cc1ccccc1 |  | 3.5 | 240 | Non-toxic | 18.1 | 0 | 33 |  |  |  |
| CC(C)(C)c1cc(-c2nsc(/C=[N+](\[O-])C(C)(C)C)n2)cc(C(C)(C)C)c1O |  | 6 | > 400 | Non-toxic | 25.2 | 40 | 46 | 4.5 | 20 |  |
| COc1ccc(-c2nsc(/C=[N+](\[O-])C(C)(C)C)n2)cc1 |  | 7 | > 400 | Non-toxic | 25 | 10 | 46 | 12.5 |  |  |
| CC(C)(C)/[N+]([O-])=C/c1nc(-c2ccc(Cl)cc2)ns1 |  | 1.5 | 200 | Non-toxic | 19.1 | 0 | 34 |  |  |  |
| CC(C)(C)/[N+]([O-])=C/c1nsc(-c2ccccc2)n1 |  | 2 | > 400 | Non-toxic | 20 | 41 | 36 |  |  |  |
| CC(C)(C)/[N+]([O-])=C/c1ccccc1 |  | 1 | > 400 |  | 20.6 | 0 | 37 |  |  | 20 |
| CC(C)(C)/[N+]([O-])=C/c1ccc2no[n+]([O-])c2c1 |  | 16.5 | 150 | Non-toxic | 13.4 | 17 | 24 |  |  |  |
